# Key:
# [1] = target: T1, Dihydroorotate dehydrogenase (Plasmodium falciparum, UniProt Q54A96); assay: Inhibition of Plasmodium falciparum recombinant N-terminal His6-tagged DHODH (159-569 residues) expressed in Escherichia coli BL21(DE3) using DHO as substrate measured every min for 5 mins by DCPI dye-based photometric analysis
# T1 sequence (Q54A96 whole entry): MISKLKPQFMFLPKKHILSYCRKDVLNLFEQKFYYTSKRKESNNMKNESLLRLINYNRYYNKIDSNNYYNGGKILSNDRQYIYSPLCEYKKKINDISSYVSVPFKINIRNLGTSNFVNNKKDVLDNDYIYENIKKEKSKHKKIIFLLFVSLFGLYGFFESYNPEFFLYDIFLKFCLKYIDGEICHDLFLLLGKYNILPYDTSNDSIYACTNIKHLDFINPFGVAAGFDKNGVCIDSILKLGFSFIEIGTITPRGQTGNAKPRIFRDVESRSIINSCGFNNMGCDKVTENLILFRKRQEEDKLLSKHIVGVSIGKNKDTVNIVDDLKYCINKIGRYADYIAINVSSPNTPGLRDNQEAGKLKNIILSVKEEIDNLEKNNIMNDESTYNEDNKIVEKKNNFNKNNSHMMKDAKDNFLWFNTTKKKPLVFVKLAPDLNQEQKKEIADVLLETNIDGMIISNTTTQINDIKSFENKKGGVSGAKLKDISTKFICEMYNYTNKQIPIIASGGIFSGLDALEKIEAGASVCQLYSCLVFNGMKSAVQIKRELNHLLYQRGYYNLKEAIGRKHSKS
# Method in brief: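 N-terminally truncated recombinant enzyme, His-tag IMAC then size exclusion purified, in 50 mM Tris/HCl pH 7.8, 150 mM KCl, 0.1% Triton X-100 with 60 μM DCIP and 20 μM decylubiquinone. Started with 200 μM DHO; initial rate from DCIP absorbance at 600 nm over the first 5 min. IC50 is mean ± SE of three experiments.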
# [2] = Dissociation constant, pKa of the compound by potentiometric analysis; format: physicochemical
# Plasmodium falciparum = assay: Anti-plasmodial activity against synchronized ring stage Plasmodium falciparum 3D7 infected in human erythrocytes assessed as reduction in parasitemia after 48 hrs by Sybr Green I dye-based flow cytometric analysis; format: functional, organism-based; details: 3D7, 48 h
# Method in brief: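 Parasites kept in O+ human erythrocytes in RPMI 1640 with HEPES pH 7.3, glutamine, glucose, gentamicin, 0.5mM hypoxanthine and 10% human serum, 4% hematocrit, 37°C in 1% O2/5% CO2. Sorbitol-synchronized rings; 1:2 serial dilutions from 300µM at 2% hematocrit, 1-2% parasitemia, 48h. SybrGreen I flow cytometry; triplicate points fitted to log[I] vs response for EC50.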
# [3] = target: Dihydroorotate dehydrogenase (quinone), mitochondrial (Homo sapiens, UniProt Q02127); assay: Inhibition of human recombinant N-terminal GST-tagged DHODH (31 to 395 residues) expressed in Escherichia coli BL21(DE3) using DHO as substrate preincubated for 5 mins followed by substrate addition and measured for 5 mins by DCPI dye-based assay
# Method in brief: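 GST-fused enzyme from E. coli, glutathione-affinity purified. Pre-incubated 5 min at 37°C in Tris buffer pH 8.0 with 100 μM coenzyme Q10, 50 μM DCIP and compounds (0.1% DMSO final). Started with 500 μM DHO; DCIP reduction followed at 650 nm over the first 5 min. IC50 is mean ± SE of three experiments.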
# [4] = Cytotoxicity against African green monkey COS7 cells after 48 hrs by MTT assay; format: cell-based; details: chlorocebus aethiops, COS-7 cells
# Method in brief: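 COS-7 cells in DMEM with 10% heat-inactivated FBS and gentamicin, 37°C, 5% CO2. Seeded at 10⁴ cells/well and left 16 h to adhere. Compounds added at several concentrations for 48 h. MTT added for 4 h, formazan dissolved in acidified Triton/isopropanol, OD read at 570 nm. CC50 from viability relative to control, given with 95% confidence interval of the fit.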
# [5] = Selectivity ratio of IC50 for human recombinant DHODH to IC50 for Plasmodium falciparum recombinant DHODH
# Sequence of Dihydroorotate dehydrogenase (quinone), mitochondrial (Q02127 whole entry, the tested form may be a part): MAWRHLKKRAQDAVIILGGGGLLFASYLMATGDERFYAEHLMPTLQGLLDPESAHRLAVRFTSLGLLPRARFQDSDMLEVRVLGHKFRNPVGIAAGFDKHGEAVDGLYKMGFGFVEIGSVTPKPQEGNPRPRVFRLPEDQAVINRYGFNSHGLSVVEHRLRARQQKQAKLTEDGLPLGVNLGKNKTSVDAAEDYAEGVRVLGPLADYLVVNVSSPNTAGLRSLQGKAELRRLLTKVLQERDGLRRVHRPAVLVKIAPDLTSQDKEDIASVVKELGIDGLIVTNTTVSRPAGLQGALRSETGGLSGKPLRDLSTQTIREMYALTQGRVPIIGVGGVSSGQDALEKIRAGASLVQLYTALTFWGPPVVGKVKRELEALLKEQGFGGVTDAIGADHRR
Structure (SMILES),IC50 [1] [µM],pKa [2],EC50 (Plasmodium falciparum) [µM],IC50 [3] [µM],CC50 at 48 h [4] [µM],Ratio IC50 [5]
Cc1c(C(=O)NCC(c2ccccc2)c2ccccc2)c(O)nn1C,> 250,6.54,–,–,–,–
Cn1nc(O)c(C(=O)O)c1COc1cccc(C(F)(F)F)c1,2.8,–,40.7,≥ 200,167,–
Cn1nc(O)c(C(=O)O)c1CNc1ccccc1,16,–,–,> 250,–,> 16
Cn1nc(OCc2ccccc2)c(C(=O)O)c1COc1ccccc1,> 250,–,–,–,–,–
O=C(NCC(c1ccccc1)c1ccccc1)c1nsnc1O,12,3.72,35.9,> 200,190,–
O=C(NCc1ccccc1)c1nsnc1O,35,3.69,–,> 200,–,> 6
CCOc1nn(C)c(COc2ccccc2)c1C(=O)O,> 250,–,–,–,–,–
Cn1cc(C(=O)NCC(c2ccccc2)c2ccccc2)c(O)n1,> 250,6.42,–,–,–,–
Cn1nc(OCC2CC2)c(C(=O)O)c1COc1ccccc1,> 250,–,–,–,–,–
CN(Cc1c(C(=O)O)c(O)nn1C)c1ccccc1,23,–,–,> 250,–,> 10
CCOC(=O)c1c(O)nn(C)c1COc1ccccc1,> 250,–,–,–,–,–
Cn1nc(O)c(C(=O)O)c1CSc1ccccc1,25,–,–,> 250,–,> 10
Cn1nc(O)c(C(=O)O)c1COc1ccccc1,19,–,–,> 250,–,> 13
Cn1nc(O)c(C(N)=O)c1COc1ccccc1,> 250,–,–,–,–,–
O=C(NCC(c1ccccc1)c1ccccc1)c1nonc1O,75,3.33,–,> 200,–,> 3
Cn1nc(O)c(C(=O)O)c1COc1ccc(C(F)(F)F)cc1,5.3,–,26.7,≥ 200,152,–

# Source: ChEMBL document CHEMBL4330080, “Hydroxyazole scaffold-based Plasmodium falciparum dihydroorotate dehydrogenase inhibitors: Synthesis, biological evaluation and X-ray structural studies” (Eur J Med Chem, 2019)
